# pIC50: −log10 of the molar value. Calls of active or inactive are those of the source. No cut-off for these calls is given here.
# Legend:
# DNA = assay: Binding affinity to ds26 DNA (unknown origin) assessed as equilibrium binding constant at 5 uM at 25 degreeC by […]; assay type: nucleic-acid assay
# How it was run: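 Fluorescence titration: ligand 5 μM in 10 mM Tris-HCl pH 7.4 with 60 mM KCl, nucleic acid added until saturation, 25 °C. Keq from nonlinear fit of F/F0 to an independent-site model.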
# Quadruplex DNA [1] = assay: Binding affinity to telomeric Htg24 G-quadruplex DNA (unknown origin) assessed as fluorescence quantum yield by fluorescence spectrophotometric method; assay type: nucleic-acid assay
# How it was run: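 Fluorescence quantum yield determined against fluorescein (Φ = 0.95) in 1% NaOH ethanol. Five increasing ligand concentrations added to fixed DNA, with absorbance and emission recorded for each.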
# Quadruplex DNA [2] = assay: Binding affinity to telomeric Htg24 G-quadruplex DNA (unknown origin) assessed as emission wavelength at 480 to 483 nm at pH 7.4 by spectrophotometric method; assay type: nucleic-acid assay
# Quadruplex DNA [3] = assay: Binding affinity to telomeric Htg24 G-quadruplex DNA (unknown origin) assessed as fold increase in fluorescence signal at 5 uM under pH condition 7.4 by fluorescence method; assay type: nucleic-acid assay
# How it was run: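 Ligand 5 μM with each nucleic acid at 15 μM in 10 mM Tris-HCl pH 7.4, 60 mM KCl; emission enhancement expressed as F/F0 against ligand without DNA.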
# Quadruplex DNA [4] = assay: Binding affinity to telomeric Htg24 G-quadruplex DNA (unknown origin) assessed as change in melting temperature at 5 uM at pH 7.4 by circular dichroism analysis; assay type: nucleic-acid assay
# How it was run: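 CD melting: G4-DNA 5 μM with ligand 5 μM in 10 mM Tris-HCl pH 7.4, 60 mM KCl; signal recorded at 1 °C intervals from 25 to 95 °C, heating 1.0 °C/min.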
# [5] = molecular target: Telomerase reverse transcriptase (Homo sapiens) (UniProt O14746); assay: Inhibition of telomerase in human HeLa cells incubated for 36 hrs by TRAP assay; assay type: cell-based; conditions: dose 1-20 µM
# Chain of Telomerase reverse transcriptase (Homo sapiens) (O14746 whole entry): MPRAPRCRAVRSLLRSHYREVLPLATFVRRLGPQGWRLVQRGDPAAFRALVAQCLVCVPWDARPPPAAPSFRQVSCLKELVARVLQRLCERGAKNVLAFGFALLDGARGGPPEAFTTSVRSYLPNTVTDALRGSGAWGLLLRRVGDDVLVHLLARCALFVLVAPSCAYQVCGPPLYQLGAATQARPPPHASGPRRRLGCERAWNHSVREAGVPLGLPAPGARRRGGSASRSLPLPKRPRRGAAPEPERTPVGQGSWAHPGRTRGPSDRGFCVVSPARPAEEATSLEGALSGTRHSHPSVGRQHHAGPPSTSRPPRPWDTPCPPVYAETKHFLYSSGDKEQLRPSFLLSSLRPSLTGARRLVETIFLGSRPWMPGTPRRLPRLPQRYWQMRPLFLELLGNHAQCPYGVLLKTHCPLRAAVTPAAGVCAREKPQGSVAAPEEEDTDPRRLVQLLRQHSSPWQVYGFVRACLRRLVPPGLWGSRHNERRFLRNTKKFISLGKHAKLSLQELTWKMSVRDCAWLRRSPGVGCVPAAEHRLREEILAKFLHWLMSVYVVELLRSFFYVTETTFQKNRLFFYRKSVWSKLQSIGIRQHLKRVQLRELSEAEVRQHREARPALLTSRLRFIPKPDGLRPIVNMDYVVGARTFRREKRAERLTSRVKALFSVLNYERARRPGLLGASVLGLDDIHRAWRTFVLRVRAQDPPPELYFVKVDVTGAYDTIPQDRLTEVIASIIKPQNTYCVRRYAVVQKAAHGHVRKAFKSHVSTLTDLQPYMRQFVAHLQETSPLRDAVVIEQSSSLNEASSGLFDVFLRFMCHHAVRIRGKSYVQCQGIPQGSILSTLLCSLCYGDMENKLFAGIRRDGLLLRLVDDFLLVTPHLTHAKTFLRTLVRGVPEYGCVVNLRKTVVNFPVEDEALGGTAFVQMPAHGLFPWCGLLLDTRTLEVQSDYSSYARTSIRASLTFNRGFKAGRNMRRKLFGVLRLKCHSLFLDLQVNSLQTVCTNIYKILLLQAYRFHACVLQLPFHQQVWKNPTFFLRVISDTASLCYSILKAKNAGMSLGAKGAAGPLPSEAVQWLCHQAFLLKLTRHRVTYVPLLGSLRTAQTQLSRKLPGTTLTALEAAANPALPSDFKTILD
# How it was run: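 HeLa cells were treated with ligand for 36 h, and 10^6 cells were lysed in CHAPS buffer on ice for 30 min. Extract protein (10–750 ng/ml) was extended with TS primer in TRAP buffer (pH 8.3) at 30 °C for 30 min, then heat-inactivated at 95 °C. Products were PCR-amplified for 33 cycles, resolved on 10% native PAGE and stained with SYBR Gold.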
# [6] = Drug uptake in nucleolus of human U87 cells assessed as change in fluorescence signal at 5 uM for 30 mins co-stained with DAPI for 10 mins followed by treating with RNase and measured after 30 mins by confocal laser fluorescence microscopic analysis; assay type: ADME, subcellular; conditions: u-87mg atcc, 1.167 h, time 70 min
# [7] = Drug uptake in nucleolus of human U87 cells assessed as disappearance of fluorescence signal at 5 uM for 30 mins co-stained with DAPI for 10 mins followed by treating with DNase and measured after 30 mins by confocal laser fluorescence microscopic analysis; assay type: ADME, subcellular; conditions: u-87mg atcc, 1.167 h, time 70 min
# Quadruplex DNA [8] = assay: Binding affinity to G4 quadruplex DNA in human U87 cells assessed as increase in BG4-induced fluorescence signal at 5 uM incubated for 30 mins by immunofluorescence based confocal microscopic analysis; assay type: cell-based
# How it was run: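 U87 cells fixed in 4% paraformaldehyde for 15 min, permeabilized with 0.1% Triton X-100 at 37 °C for 30 min, blocked with 5% goat serum for 3 h. BG4 antibody 3 h at 37 °C, then DyLight 405 anti-mouse IgG 3 h at 37 °C, then ligand 5 μM for 30 min. Confocal imaging for co-localization.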
# PC-3 = assay: Antiproliferative activity against human PC-3 cells assessed as reduction in cell viability […] by MTT assay; assay type: functional, cell-based
# HepG2 = assay: Antiproliferative activity against human HepG2 cells assessed as reduction in cell viability […] by MTT assay; assay type: functional, cell-based
# U-87 MG = assay: Antiproliferative activity against human U87 cells assessed as reduction in cell viability […] by MTT assay; assay type: functional, cell-based, U-87MG ATCC
# [9] = tested on: Quadruplex DNA [UNDEFINED MUTATION]; assay: Effect on confirmation of telomeric Htg24 G-quadruplex DNA A8G mutant (unknown origin) assessed as hybrid topology at 5 uM at pH 7.4 by circular dichroism analysis; assay type: nucleic-acid assay; conditions: Homo sapiens
# How it was run: (§1)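 CD spectra recorded on G4-DNA and ligand, each at 5 μM, in 10 mM Tris-HCl, pH 7.4, with 60 mM KCl. Scan range 220–340 nm in a 1 mm quartz cuvette, 1 nm bandwidth and step, 0.5 s/point. Each spectrum is the average of three scans.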
# [10] = tested on: Quadruplex DNA [UNDEFINED MUTATION]; assay: Effect on confirmation of telomeric Htg24 G-quadruplex DNA T19G mutant (unknown origin) assessed as hybrid topology at 5 uM at pH 7.4 by circular dichroism analysis; assay type: nucleic-acid assay; conditions: Homo sapiens; how it was run: as §1
# [11] = tested on: Quadruplex DNA [UNDEFINED MUTATION]; assay: Binding affinity to telomeric Htg24 G-quadruplex DNA G3A mutant (unknown origin) assessed as negative fluorescence signal at 5 uM under pH condition 7.4 by fluorescence titration analysis; assay type: nucleic-acid assay; conditions: Homo sapiens
# How it was run: (§2)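 Ligand held at 5 μM and mixed with each Htg24 point mutant in Tris-HCl buffer containing 60 mM KCl, pH 7.4. Fluorescence was read, and the signal change was computed as (F mutant − F wild type)/F wild type.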
# [12] = tested on: Quadruplex DNA [UNDEFINED MUTATION]; assay: Binding affinity to telomeric Htg24 G-quadruplex DNA T6G mutant (unknown origin) assessed as negative fluorescence signal at 5 uM under pH condition 7.4 by fluorescence titration analysis; assay type: nucleic-acid assay; conditions: Homo sapiens; how it was run: as §2
# [13] = tested on: Quadruplex DNA [UNDEFINED MUTATION]; assay: Binding affinity to telomeric Htg24 G-quadruplex DNA G16C mutant (unknown origin) assessed as negative fluorescence signal at 5 uM under pH condition 7.4 by fluorescence titration analysis; assay type: nucleic-acid assay; conditions: Homo sapiens
# How it was run: (§3)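 Ligand 5 μM mixed with wild-type or point-mutant Htg24 in Tris-HCl buffer with 60 mM KCl; signal change calculated as (F mutant − F wild type)/F wild type.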
# [14] = tested on: Quadruplex DNA [UNDEFINED MUTATION]; assay: Binding affinity to telomeric Htg24 G-quadruplex DNA G17A mutant (unknown origin) assessed as negative fluorescence signal at 5 uM under pH condition 7.4 by fluorescence titration analysis; assay type: nucleic-acid assay; conditions: Homo sapiens; how it was run: as §3
# [15] = tested on: Quadruplex DNA [UNDEFINED MUTATION]; assay: Binding affinity to telomeric Htg24 G-quadruplex DNA A20G mutant (unknown origin) assessed as negative fluorescence signal at 5 uM under pH condition 7.4 by fluorescence titration analysis; assay type: nucleic-acid assay; conditions: Homo sapiens; how it was run: as §3
# [16] = tested on: Quadruplex DNA [UNDEFINED MUTATION]; assay: Binding affinity to telomeric Htg24 G-quadruplex DNA G22A mutant (unknown origin) assessed as negative fluorescence signal at 5 uM under pH condition 7.4 by fluorescence titration analysis; assay type: nucleic-acid assay; conditions: Homo sapiens; how it was run: as §2
# [17] = tested on: Quadruplex DNA [UNDEFINED MUTATION]; assay: Binding affinity to telomeric Htg24 G-quadruplex DNA G22T mutant (unknown origin) assessed as negative fluorescence signal at 5 uM under pH condition 7.4 by fluorescence titration analysis; assay type: nucleic-acid assay; conditions: Homo sapiens; how it was run: as §2
# [18] = tested on: Quadruplex DNA [UNDEFINED MUTATION]; assay: Binding affinity to telomeric Htg24 G-quadruplex DNA G21T mutant (unknown origin) assessed as strong fluorescence signal at 5 uM under pH condition 7.4 by fluorescence titration analysis; assay type: nucleic-acid assay; conditions: Homo sapiens; how it was run: as §2
# [19] = tested on: Quadruplex DNA [UNDEFINED MUTATION]; assay: Binding affinity to telomeric Htg24 G-quadruplex DNA G23A mutant (unknown origin) assessed as fluorescence signal at 5 uM under pH condition 7.4 by fluorescence titration analysis; assay type: nucleic-acid assay; conditions: Homo sapiens; how it was run: as §2
# [20] = tested on: Quadruplex DNA [UNDEFINED MUTATION]; assay: Binding affinity to telomeric Htg24 G-quadruplex DNA G23C mutant (unknown origin) assessed as fluorescence signal at 5 uM under pH condition 7.4 by fluorescence titration analysis; assay type: nucleic-acid assay; conditions: Homo sapiens; how it was run: as §2
# [21] = tested on: Quadruplex DNA [UNDEFINED MUTATION]; assay: Binding affinity to telomeric Htg24 G-quadruplex DNA G23T mutant (unknown origin) assessed as fluorescence signal at 5 uM under pH condition 7.4 by fluorescence titration analysis; assay type: nucleic-acid assay; conditions: Homo sapiens; how it was run: as §2
structure (smiles),measurement,setting,value
CN(C)c1ccc(/C=C/c2cc(/C=C3\Sc4ccccc4N3CCCN3CCOCC3)c3ccccc3[n+]2C)cc1.[I-],Kb,DNA,367000 M⁻¹
same,Activity,Quadruplex DNA [1],0.217
same,Activity,Quadruplex DNA [2],642 nm
same,fold change (FC),Quadruplex DNA [3],120
same,ΔTm,Quadruplex DNA [4],9.1 °C
same,inhibition,[5],Dose-Dependent Effect
same,Drug uptake,[6],Not Active
same,Drug uptake,[7],Active
same,Activity,Quadruplex DNA [8],Active
same,pIC50,PC-3,4.89
same,pIC50,HepG2,4.89
same,pIC50,U-87 MG,4.82
same,Activity,[9],Active
same,Activity,[10],Active
same,Activity,[11],Active
same,Activity,[12],Active
same,Activity,[13],Active
same,Activity,[14],Active
same,Activity,[15],Active
same,Activity,[16],Active
same,Activity,[17],Active
same,Activity,[18],Active
same,Activity,[19],inactive
same,Activity,[20],inactive
same,Activity,[21],inactive

# Reference: ChEMBL document CHEMBL4834396, “Molecular Recognition and Imaging of Human Telomeric G-Quadruplex DNA in Live Cells: A Systematic Advancement of Thiazole Orange Scaffold To Enhance Binding Specificity and Inhibition of Gene Expression” (J Med Chem, 2021)
